The structures appear in SMILES notation.

The species named for test [1] is Rattus norvegicus. Nature of the test: Compound was tested for antidiuretic activity in rats under ethanol anesthesia. Type of test: functional, Urine. The essentials:
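Rats under ethanol anesthesia were given antidiuretic agonist assays against the USP posterior pituitary reference standard. Activity is expressed in units/mg.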

The species entered for test [2] is Rattus norvegicus. The test is described as follows: Antivasopressor activity in phenoxybenzamine treated rats under urethane anesthesia was determined; Agonistic activity was observed. The class given is functional.

Consider `N=C(N)NCCC[C@H](NC(=O)[C@@H]1CCCN1C(=O)[C@@H]1CSSC[C@H](N)C(=O)N[C@@H](Cc2ccc(O)cc2)C(=O)N[C@@H](Cc2ccccc2)C(=O)N[C@@H](CCC(N)=O)C(=O)N[C@@H](CC(N)=O)C(=O)N1)C(=O)NCC(N)=O` [VASOPRESSIN], for which the Antidiuretic activity in the test filed under Rattus norvegicus [1] is 330 U/mg. Also, the vasopressor activity in the test listed under Rattus norvegicus [2] worked out at 382 units/mg.
